Results on 10 compounds are retold here after ChEMBL document CHEMBL5107979, “Encoding BRAF inhibitor functions in protein degraders” (RSC Med Chem, 2022).

Series [1] relates to SK-MEL-28. The series can be described thus: Inhibition of ERK signalling pathway in human SK-MEL-28 cells harboring BRAF V600E mutant/wild type NRAS assessed as reduction in phosphorylated ERK level at 0.1 to 10 uM incubated for 4 hrs by densitometric analysis. In kind it is cell-based. To be noted: dose 0.1-10 µM. In outline: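 SK-MEL-28 melanoma in DMEM/10% FCS, plated 100,000 cells/well, grown 48 h, treated 4 h at indicated doses. Lysates (HEPES pH 7.5, 0.4 M KCl, 0.4% Triton X-100, protease/phosphatase inhibitors) immunoblotted on PVDF, imaged by LI-COR; densitometry normalised to loading control, relative to DMSO; mean of five independent repeats for dose-response.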

In series [2] the test system is von Hippel-Lindau disease tumor suppressor/Serine/threonine-protein kinase B-raf (Homo sapiens), P15056+P40337 [V600E]. Nature of the series: Protac activity at VHL/BRAF V600E mutant degradation in human SK-MEL-28 cells harboring wild type NRAS assessed as remaining BRAF V600E level at 1 uM incubated for 4 hrs by densitometric analysis. In kind it is cell-based. In outline: (§1)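 SK-MEL-28 melanoma cells (STR-authenticated, mycoplasma-free) in DMEM + 10% FCS, 37°C, 5% CO2; 100,000 cells/well seeded, grown 48 h, then compound-treated as indicated. Lysis in D0.4 buffer (HEPES pH 7.5, 0.4 M KCl, Triton X-100, EDTA) with protease/phosphatase inhibitors. Lysates run on 4-12% Bis-Tris gels and blotted to PVDF. LI-COR imaging; BRAF densitometry normalised to loading control, expressed relative to DMSO.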

The nature of series [3]: Distribution coefficient, logD of compound at pH 7.4 by chromatographic method. In kind it is physicochemical. Conditions: octanol/water. In outline: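 Chromatographic retention-time method at pH 7.4, calibrated against six reference drugs (atenolol, metoprolol, labetalol, diltiazem, triphenylene, permethrin) of known logD7.4 (R² = 0.99); mean analyte retention times converted via calibration line. At least two independent measurements per analyte.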

The nature of series [4]: Plasma protein binding in human at 0.5 mg/ml by HPLC analysis. In kind it is ADME, cell-free. Conditions: read-out: PPB (converted). An outline of the steps:
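HSA column (50 × 3 mm, 5 μm), 30 °C; samples 0.5 mg/mL in MeCN/DMSO 9:1, 2 μL injected. 50 mM ammonium acetate pH 7.4 to 30% iPrOH gradient over 5.4 min, held to 18 min; 1.0 mL/min, UV 254 nm. Log retention times calibrated to ten reference drugs' logK (R² = 0.94), converted to %PPB.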

Series [5] concerns the target Serine/threonine-protein kinase B-raf (Homo sapiens, UniProt P15056, V600E). Nature of the series: Inhibition of BRAF V600E mutant (unknown origin) using MEK1 (K97R) as substrate in presence of [gamma-33P]ATP by radiometric assay.
For series [6], the system named is SK-MEL-28. Nature of the series: Anticancer activity against human SK-MEL-28 cells assessed as reduction in cell viability incubated for 120 hrs by CellTiter-Glo luminescent assay. In kind it is functional, cell-based. In outline: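 SK-MEL-28 in DMEM with 10% FCS, 37°C, 5% CO2; seeded 400 cells/well in 384-well plates. T0 CellTiter-Glo reading taken at 24 h on a parallel plate; compounds dispensed acoustically, 5 days incubation, then CellTiter-Glo luminescence. Normalised to DMSO; GI50 by four-parameter log(inhibitor) vs response fit; mean±s.d., n=3.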

Series [7] relates to von Hippel-Lindau disease tumor suppressor/Serine/threonine-protein kinase B-raf (Homo sapiens), P15056+P40337 [V600E]. The series can be described thus: Protac activity at VHL/BRAF V600E mutant degradation in human SK-MEL-28 cells harboring wild type NRAS assessed as remaining BRAF V600E level at 10 uM incubated for 24 hrs by densitometric analysis. In kind it is cell-based. In outline: as §1

Series [8] has as its system SK-N-AS. The series can be described thus: Effect on ERK signalling pathway in human SK-N-AS harboring wild type BRAF/NRAS […] mutant assessed as phosphorylated ERK level at 0.1 to 10 uM incubated upto 24 hrs by western blot analysis. In kind it is functional, cell-based. To be noted: dose 0.1-10 µM. In outline: (§2)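 SK-N-AS neuroblastoma (NRAS mutant), DMEM/10% FCS, plated 100,000 cells/well, grown 48 h, then treated 4 h at indicated doses or 24 h at 10 μM. Lysed in HEPES pH 7.5/KCl/Triton buffer with protease and phosphatase inhibitors; SDS-PAGE, PVDF transfer, LI-COR imaging; densitometry normalised to loading control, relative to DMSO.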
On the technique in general: A western blot detects proteins with antibodies after separation by electrophoresis.

Series [9] relates to SK-N-AS. The series can be described thus: Effect on ERK signalling pathway in human SK-N-AS harboring wild type BRAF/NRAS […] mutant assessed as BRAF level at 0.1 to 10 uM incubated upto 24 hrs by western blot analysis. In kind it is functional, cell-based. Conditions: dose 0.1-10 µM. In outline:
as §2

Series [10] has as its system von Hippel-Lindau disease tumor suppressor/Serine/threonine-protein kinase B-raf (Homo sapiens), P15056+P40337 [V600E]. Nature of the series: Protac activity at VHL/BRAF V600E mutant degradation in human SK-MEL-28 cells harboring wild type NRAS assessed as remaining BRAF V600E level at 0.1 to 10 uM incubated for 4 hrs by densitometric analysis. Conditions: dose 0.1-10 µM. In kind it is cell-based. In outline:
as §1

Structures are written as SMILES. Active and inactive are the calls of the source. The calls are words filed in the database; no cut-off is given here.

Chain of Serine/threonine-protein kinase B-raf (P15056 2-766 V600E limits assumed): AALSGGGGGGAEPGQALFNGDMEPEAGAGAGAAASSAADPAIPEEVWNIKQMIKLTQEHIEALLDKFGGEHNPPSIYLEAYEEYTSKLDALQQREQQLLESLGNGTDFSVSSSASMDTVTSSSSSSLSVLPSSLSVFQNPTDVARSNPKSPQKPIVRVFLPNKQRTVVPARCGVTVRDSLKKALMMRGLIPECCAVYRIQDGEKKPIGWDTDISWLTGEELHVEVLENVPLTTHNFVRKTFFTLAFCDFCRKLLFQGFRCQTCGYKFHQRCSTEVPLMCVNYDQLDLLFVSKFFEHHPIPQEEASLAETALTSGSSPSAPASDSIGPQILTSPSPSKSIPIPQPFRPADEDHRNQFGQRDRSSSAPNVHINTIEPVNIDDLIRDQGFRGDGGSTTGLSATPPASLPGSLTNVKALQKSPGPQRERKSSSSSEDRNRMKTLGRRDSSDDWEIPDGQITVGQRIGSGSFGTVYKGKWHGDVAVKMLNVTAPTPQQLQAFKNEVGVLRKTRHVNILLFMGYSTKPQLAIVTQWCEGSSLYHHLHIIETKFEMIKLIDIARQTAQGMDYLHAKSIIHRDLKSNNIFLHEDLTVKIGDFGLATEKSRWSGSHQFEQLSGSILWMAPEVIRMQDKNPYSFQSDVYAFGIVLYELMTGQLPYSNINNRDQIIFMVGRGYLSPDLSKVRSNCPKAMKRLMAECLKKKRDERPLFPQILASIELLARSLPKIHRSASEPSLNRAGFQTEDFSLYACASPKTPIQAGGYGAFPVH

As to `CCCS(=O)(=O)Nc1ccc(F)c(C(=O)c2c[nH]c3ncc(-c4ccc(CNC(=O)CCCCOCCCCOCCCCOc5cc(-c6scnc6C)ccc5CNC(=O)[C@@H]5C[C@@H](O)CN5C(=O)[C@H](C(C)C)N5Cc6ccccc6C5=O)cc4)cc23)c1F`, the inhibition entry with SK-MEL-28 [1] is “Active”. Also, in series [2], the Remaining BRAF V600E level came out at 77%. The compound also yielded a chromatographic logD in [3] of 3.6. The fraction unbound at 0.5 mg/ml in series [4] is 0.04. The concentration for half-maximal inhibition (IC50) in [5] stood at 10 nM.
In series [3], `O=C1Nc2ccc(I)cc2C1=Cc1cc(Br)c(O)c(Br)c1` [GW305074X] gave a chromatographic logD of 2.3.
Take `CCCS(=O)(=O)Nc1ccc(F)c(C(=O)c2c[nH]c3ncc(-c4ccc(C(=O)NCCOCCOCCOCCOc5cc(-c6scnc6C)ccc5CNC(=O)[C@@H]5C[C@@H](O)CN5C(=O)[C@H](C(C)C)N5Cc6ccccc6C5=O)cc4)cc23)c1F`: the inhibition entry in the series with SK-MEL-28 [1] is “Active”. In [2], the Remaining BRAF V600E level was found to be 73%. In series [3], the chromatographic logD amounted to 2.5. For the same compound, the fraction unbound at 0.5 mg/ml in series [4] was 0.04. For the same compound, in [5], the 50% inhibitory concentration (IC50) was 3.4 nM.
`CCN(C)S(=O)(=O)Nc1ccc(F)c(C(=O)c2c[nH]c3ncc(-c4ccc(N5CCN(CC(=O)N[C@H](C(=O)N6C[C@H](O)C[C@H]6C(=O)NCc6ccc(-c7scnc7C)cc6)C(C)(C)C)CC5)cc4)cc23)c1F`: the Remaining BRAF V600E level in [2] is 52%. Further, the outcome (with SK-MEL-28 [6]; in [7]) was Active. For the same compound, in series [3], the chromatographic logD came to 3.2. In addition, the fraction unbound at 0.5 mg/ml in [4] is 0.04.
With `CCCS(=O)(=O)Nc1ccc(F)c(C(=O)c2c[nH]c3ncc(-c4ccc(C(=O)NCCCCCCOCCCCCOCCCCC(=O)N[C@H](C(=O)N5C[C@H](O)C[C@H]5C(=O)NCc5ccc(-c6scnc6C)cc5)C(C)(C)C)cc4)cc23)c1F`, in the series on SK-MEL-28 [1], the inhibition entry was “Active”. In addition, the Remaining BRAF V600E level in series [2] was more than 95%. The compound further registered a chromatographic logD in series [3] of 3.7. Besides, the fraction unbound at 0.5 mg/ml in series [4] was 0.04. For the same compound, the IC50 in [5] was 48 nM.
Consider `CCCS(=O)(=O)Nc1ccc(F)c(C(=O)c2c[nH]c3ncc(-c4ccc(C(=O)NCCOCCOCCOCCCCC(=O)N[C@H](C(=O)N5C[C@H](O)C[C@H]5C(=O)NCc5ccc(-c6scnc6C)cc5)C(C)(C)C)cc4)cc23)c1F`, for which the inhibition result with SK-MEL-28 [1] is “Active”. Further, the Remaining BRAF V600E level in series [2] was more than 95%. This compound displayed a chromatographic logD in series [3] of 2.4. Moreover, the fraction unbound at 0.5 mg/ml in series [4] was 0.05. Besides, the IC50 in series [5] is 0.31 nM.
Consider `CCCS(=O)(=O)Nc1ccc(F)c(C(=O)c2c[nH]c3ncc(-c4ccc(N5CCN(CC(=O)N[C@H](C(=O)N6C[C@H](O)C[C@H]6C(=O)NCc6ccc(-c7scnc7C)cc6)C(C)(C)C)CC5)cc4)cc23)c1F`, for which the outcome (in the series with SK-N-AS [8]; in the series on SK-N-AS [9]; in series [10]) was Active. For the same compound, the Remaining BRAF V600E level in series [2] was 46%. This compound returned a chromatographic logD in [3] of 2.9. Moreover, the fraction unbound at 0.5 mg/ml in series [4] was 0.04.
Consider `CCCS(=O)(=O)Nc1ccc(F)c(C(=O)c2c[nH]c3ncc(-c4ccc(CNC(=O)CCCCOCCOCCOCCOc5cc(-c6scnc6C)ccc5CNC(=O)[C@@H]5C[C@@H](O)CN5C(=O)[C@H](C(C)C)N5Cc6ccccc6C5=O)cc4)cc23)c1F`, for which the inhibition entry in the series with SK-MEL-28 [1] is “Active”. The Remaining BRAF V600E level in [2] stood at 77%. This compound also yielded a chromatographic logD in series [3] of 2.7. In addition, the fraction unbound at 0.5 mg/ml in [4] was 0.04. Further, the 50% inhibitory concentration (IC50) in series [5] stood at 3.8 nM.
In the case of `CCN(C)S(=O)(=O)Nc1ccc(F)c(C(=O)c2c[nH]c3ncc(-c4cnc(N5CCN(CC(=O)N[C@H](C(=O)N6C[C@H](O)C[C@H]6C(=O)N[C@@H](C)c6ccc(-c7scnc7C)cc6)C(C)(C)C)CC5)nc4)cc23)c1F`, the Remaining BRAF V600E level in series [2] was more than 95%. In addition, in [3], the chromatographic logD was determined as 3.2. Besides, the fraction unbound at 0.5 mg/ml in series [4] is 0.04.
Take `CCCS(=O)(=O)Nc1ccc(F)c(C(=O)c2c[nH]c3ncc(-c4ccc(C(=O)NCCOCCOCC(=O)N[C@H](C(=O)N5C[C@H](O)C[C@H]5C(=O)NCc5ccc(-c6scnc6C)cc5)C(C)(C)C)cc4)cc23)c1F`: the inhibition entry in the series with SK-MEL-28 [1] is “Active”. Also, the Remaining BRAF V600E level in series [2] was more than 95%. Further, the chromatographic logD in series [3] came out at 2.3. Besides, in series [4], the fraction unbound at 0.5 mg/ml was 0.05. Besides, the 50% inhibitory concentration (IC50) in series [5] worked out at 8.5 nM.

As usually defined, the chromatographic logD is lipophilicity estimated from chromatographic retention. A low value points to a more hydrophilic compound. Usually IC50 stands for the concentration that inhibits the measured activity by half.
